Laboratory results: ChEMBL document CHEMBL4513216, “Probing the Open Global Health Chemical Diversity Library for Multistage-Active Starting Points for Next-Generation Antimalarials” (ACS Infect Dis, 2020)

Experiment: Toxicity liver stage against HepG2, at 10uM
Format: cell-based
Set-up: test concentration 10 uM, cell line HepG2-A16-CD81EGFP
Details: human, HepG2-A16-CD81EGFP cells; read-out: INHIBITION
Outline: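 Uninfected HepG2-A16-CD81EGFP cells, 3 × 10^3 per well, 1536-well, plated on prespotted compound at 10 μM final, parasite-free screening media added to match infected plates; puromycin 10 μM positive, DMSO 0.5% negative; run in parallel with 48 h PbLuc assay at 37 °C, 5% CO2; viability by CellTiter-Glo luminescence, normalized to controls.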

For `CC(C)NC(=O)N[C@H]1C[C@@H](c2nc(-c3ccc(F)cc3)no2)N(C)C1`, the cytotoxicity at 10 µM was -7.97%.
With `COc1ccc(F)cc1S(=O)(=O)NCC(O)c1sccc1C` (stereo not given) the cytotoxicity at 10 µM was -0.269%.
`CSCCC(C)(O)CNS(=O)(=O)Cc1cccc(C)c1` (stereo not given) gave a cytotoxicity at 10 µM of 1.09%.
`O=c1[nH]c2cc(S(=O)(=O)N3CCC(c4ccsc4)CC3)ccc2o1` gave a cytotoxicity at 10 µM of -9.69%.
With `Cc1cnc(N2CCCn3c(nnc3Cn3cccn3)C2)nc1` the cytotoxicity at 10 µM was 6.19%.
Work on `CS(=O)(=O)N1CCC2(CC1)CN(CCn1cccn1)C(=O)CO2` yielded a cytotoxicity at 10 µM of -2.79%.
For `CC(=O)N1C[C@H]2C3(CCN(S(C)(=O)=O)CC3)CC[C@@]2(C(=O)N(C)C)C1`, the cytotoxicity at 10 µM was -1.16%.
`CN1[C@@H](C(=O)NCC2CC2)C[C@@H]2CN(c3ncccn3)C[C@@H]21` gave a cytotoxicity at 10 µM of 9.85%.
With `CCn1nccc1CNC(=O)C1CCCO1` (stereo not given) the cytotoxicity at 10 µM was -2.21%.
With `CCn1cc(Br)c(C(=O)NCc2ccccc2)n1` the cytotoxicity at 10 µM was 7.61%.
Compound `CC(C)Cc1noc(C2CCN(C(=O)c3cccs3)CC2)n1` has a cytotoxicity at 10 µM of 9.81%.
Compound `CCCc1nc(NCCOC)c2c(n1)c(C)nn2CC` has a cytotoxicity at 10 µM of 3.36%.
For `Cc1cc(-c2ccnn2C)nc(C2CCCN(S(C)(=O)=O)C2)n1` (stereo not given), the cytotoxicity at 10 µM was 3.33%.
`CN1C[C@@H](C(=O)NC2CC2)[C@@]2(COc3ccc(F)cc3C2=O)C1` gave a cytotoxicity at 10 µM of -26.5%.
`Cn1ccc(C(=O)N2CCc3[nH]nc(Nc4ccccc4)c3C2)n1` showed a cytotoxicity at 10 µM of 5.21%.
Work on `Cn1ccc(C(=O)NCC2(O)CCN(c3cnccn3)C2)n1` (stereo not given) yielded a cytotoxicity at 10 µM of 3.45%.
For `OC(CNCc1nnc2ccccn12)c1ccc2c(c1)OCCCO2` (stereo not given), the cytotoxicity at 10 µM was 2.93%.
In the case of `Cc1cc(C2CCCN(Cc3nnc(Cc4ccccc4)o3)C2)n[nH]1` (stereo not given), the cytotoxicity at 10 µM is reported as -5.78%.
For `NC(=O)C1CCN(C(=O)NC2CCc3cc(F)ccc32)CC1` (stereo not given), the cytotoxicity at 10 µM was 2.52%.
For `NC(=O)C1CCN(C(=O)NCc2ccc3c(c2)OCCO3)CC1`, the cytotoxicity at 10 µM was -8.14%.
With `OCCN1CCN(CC(O)c2ccc(C(F)(F)F)cc2)CC1` (stereo not given) the cytotoxicity at 10 µM was -10%.
In the case of `CCS(=O)(=O)CCNC(=O)NC(C)c1ccc(C)s1` (stereo not given), the cytotoxicity at 10 µM is reported as -8.64%.
`CCc1nc(C2CCCN2CCc2cccs2)no1` (stereo not given) gave a cytotoxicity at 10 µM of -108%.
In the case of `O=c1[nH]c(N2CC(O)C2)nc2c1cnn2-c1ccccc1`, the cytotoxicity at 10 µM is reported as 1.92%.
Work on `CC(C)NC(=O)C1CN(C(=O)Nc2cccc(F)c2)CC12CCOCC2` (stereo not given) yielded a cytotoxicity at 10 µM of -85.8%.
With `C[C@@H]1CN(C(=O)NC2CC2)C[C@]12CCN(c1ccsc1)C2=O` the cytotoxicity at 10 µM was 0.77%.
`CCN1CC2(CCC1=O)CCN(Cc1nncn1C)CC2` showed a cytotoxicity at 10 µM of 4.46%.
In the case of `CCNc1ncc(C(=O)N[C@H](C(N)=O)c2ccccc2)cn1`, the cytotoxicity at 10 µM is reported as 10.6%.
With `CCOCc1nc2c(c(N(C)Cc3ccsc3)n1)CCNCC2` the cytotoxicity at 10 µM was 11.1%.
With `Cc1ccccc1C(C(=O)NCCSC(C)C)N(C)C` (stereo not given) the cytotoxicity at 10 µM was 9.38%.
In the case of `COc1ccc(OC)c2c(C)cc(N(C)Cc3cc(C)on3)nc12`, the cytotoxicity at 10 µM is reported as 1.42%.
Work on `CC(=O)c1ccc(CN2C[C@@H](CN3CCC(O)CC3)[C@@H](CO)C2)cc1` yielded a cytotoxicity at 10 µM of 9.99%.
Work on `O=C(c1ncccc1O)N1CCN(Cc2ccco2)C(CCO)C1` (stereo not given) yielded a cytotoxicity at 10 µM of 3.89%.
`COc1cccc(CNc2nc(O)cc(C3CC(=O)N(C)C3)n2)c1` (stereo not given) showed a cytotoxicity at 10 µM of -2.24%.
Work on `NC(=O)C1CCN(C(=O)NCc2csc(Br)c2)CC1` yielded a cytotoxicity at 10 µM of -18%.
Work on `O=C(c1cccc2cccnc12)N1CCCC(n2ccnc2)C1` (stereo not given) yielded a cytotoxicity at 10 µM of -5.75%.
`COc1cc(C)nc(N2CCN(C(=O)CCn3cc(C)cn3)CC2)n1` gave a cytotoxicity at 10 µM of -3.56%.
Compound `COc1c(C)cnc(CN2CCOC(Cn3nc(C)nc3C)C2)c1C` (stereo not given) has a cytotoxicity at 10 µM of -13.1%.
Compound `Cn1nc2c(cc1=O)CN(Cc1nnc(-c3ccc(F)cc3)o1)CC2` has a cytotoxicity at 10 µM of -9.47%.
`CCc1onc(C)c1C(=O)N1CCN(c2ncc3c(n2)CCOC3)CC1` showed a cytotoxicity at 10 µM of 0.0912%.
In the case of `Cn1nc(CNC(=O)CC#N)c2c1CN(CC1CC1)CC2`, the cytotoxicity at 10 µM is reported as 7.4%.
In the case of `CN(Cc1cccnc1)CC1CC12CCN(c1nncs1)CC2` (stereo not given), the cytotoxicity at 10 µM is reported as 9.28%.
Compound `OCCN1CCOC2(CCCN(c3ncc(F)cn3)C2)C1` (stereo not given) has a cytotoxicity at 10 µM of 5.98%.
With `CN(C)CCN1CCO[C@H]2CN(Cc3ccccn3)C[C@H]21` the cytotoxicity at 10 µM was -1.91%.
For `Cn1ccnc1CN1CCO[C@H]2C(CNC(=O)c3ccco3)CC[C@@H]21` (stereo not given in full), the cytotoxicity at 10 µM was 3.62%.
